The source made the active and inactive calls. The rule behind the calls is not given here.
Columns and labels:
[1] = Induction of disassembly of preformed amyloid beta (1 to 40) fibrils assessed as decrease in fibril amount at 10:1 compound to amyloid beta ratio by thioflavin T fluorescence method
Procedure, shortened: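 Aβ1-40 fibrils were grown at 100 μM final in 10 mM HEPES/100 mM NaCl, pH 7.4, at 37°C with 77 rpm shaking until THT saturation. Compound was added from 0.15 M DMSO stock, vortexed and re-incubated under the same conditions, then sampled periodically into 5 μM ThT (glycine-NaOH, pH 8.5). Read at ex 430/em 484 nm, ThT background subtracted, normalized to Aβ-only control; 3–4 parallel runs, mean ± SD.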

[2] = Induction of disassembly of preformed amyloid beta (1 to 40) fibrils assessed as disaggregated fibrils at 10:1 compound to amyloid beta ratio for 4 days by fourier-transform infrared spectroscopy
Procedure, shortened: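 Preformed Aβ1-40 fibrils (100 μM, HEPES pH 7.4, grown at 37°C with 77 rpm shaking to THT saturation) were exposed to compound added from DMSO stock and re-incubated at 37°C with shaking. For FTIR, 20 μl aliquots were lyophilized and mixed with 0.2 g solid KBr.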

[3] = Induction of disassembly of preformed amyloid beta (1 to 40) fibrils assessed as disaggregated fibrils at 10:1 compound to amyloid beta ratio for 4 days by atomic force microscopy
Procedure, shortened: (§1)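 Synthetic Aβ1-40 dissolved in 100 mM NaOH, diluted to 100 μM in 10 mM HEPES (100 mM NaCl, 0.02% NaN3, pH 7.4), grown at 37°C with shaking (77 rpm) until ThT saturation. Compound added from 0.15 M DMSO stock at 10:1 molar ratio, vortexed 30 s, re-incubated 37°C shaking. Aliquots of 2-5 μL spotted on fresh mica for 30-60 s, water-rinsed, air-dried. Imaged by non-contact AFM.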

[4] = Induction of disassembly of preformed amyloid beta (1 to 40) fibrils assessed as disaggregated fibrils at 10:1 compound to amyloid beta ratio for 6 days by atomic force microscopy; procedure, shortened: as §1
[5] = Induction of disassembly of preformed amyloid beta (1 to 40) fibrils assessed as disaggregated fibrils at 10:1 compound to amyloid beta ratio by atomic force microscopy; conditions: TDE = time-dependent effect; procedure, shortened: as §1
[6] = Induction of disassembly of preformed amyloid beta (1 to 40) fibrils assessed as disaggregated fibrils at 10:1 compound to amyloid beta ratio for 1 day by atomic force microscopy; procedure, shortened: as §1

| SMILES | Activity [1] | Activity [2] | also measured |
| --- | --- | --- | --- |
| CCOC(=O)C(O)(c1c[nH]c2ccc(Br)cc12)C(F)(F)F (racemic) | Active | Active |  |
| CCOC(=O)C(O)(c1c(C)[nH]c2ccc(OC)cc12)C(F)(F)F (racemic) | Active |  |  |
| CCOC(=O)[C@](O)(c1c[nH]c2ccc(Br)cc12)C(F)(F)F | Active | Active |  |
| CCOC(=O)C(O)(c1c[nH]c2ccc(Cl)cc12)C(F)(F)F (racemic) | Active | Active |  |
| CCOC(=O)C(O)(c1c[nH]c2ccc(I)cc12)C(F)(F)F (racemic) | Active |  |  |
| CCOC(=O)[C@](O)(c1c[nH]c2ccc(Cl)cc12)C(F)(F)F | Active | Active |  |
| CCOC(=O)[C@@](O)(c1c[nH]c2ccc(I)cc12)C(F)(F)F | Active | Active | Activity [3]: Active |
| CCOC(=O)[C@@](O)(c1c[nH]c2ccc(Br)cc12)C(F)(F)F | Active | Active |  |
| CCOC(=O)[C@@](O)(c1c[nH]c2ccc(Cl)cc12)C(F)(F)F | Active | Active | Activity [3]: Active |
| CCOC(=O)C(O)(c1c(C)[nH]c2ccc(C)cc12)C(F)(F)F (racemic) | Active |  |  |
| CCOC(=O)[C@](O)(c1c[nH]c2ccc(I)cc12)C(F)(F)F | Active | Active | Activity [4]: Active; Activity [5]: tde; Activity [6]: Active; Activity [3]: Active |
| COc1ccc2[nH]cc(CCNC(C)=O)c2c1 | Active | Active |  |
| CCOC(=O)C(O)(c1c[nH]c2ccc(C)cc12)C(F)(F)F (racemic) | Active |  |  |
| CCOC(=O)C(O)(c1c(C)[nH]c2ccc(C(=O)OC)cc12)C(F)(F)F (racemic) | Active | Active |  |
| CCOC(=O)C(O)(c1c[nH]c2ccccc12)C(F)(F)F (racemic) | Active |  |  |
| CCOC(=O)C(O)(c1c(C)n(C)c2ccccc12)C(F)(F)F (racemic) | Active |  |  |
